In ChEMBL document CHEMBL1147062, “Therapeutic anticancer efficacy of a synthetic diazonamide analog in the absence of overt toxicity” (Proc Natl Acad Sci U S A, 2007):
Calls of active or inactive are those of the source. The rule behind the calls is not given here.

Assays:
MDA-MB-435 [1] = experiment: Antitumor activity against human MDA-MB-435 cells xenografted into NCR nu/nu mouse at 0.7 mg/kg, ip dosed in q3-4dX4 schedule relative to control; assay type: functional; conditions: route intraperitoneal
Mus musculus [2] = experiment: Toxicity in human HCT116 cells xenografted NCR nu/nu mouse assessed as decrease in neutrophil count in peripheral blood at 20 mg/kg, iv QD for 6 days relative to control; assay type: organism-based, HCT-116; set-up: dose 20 mg/kg, route intravenous; conditions: in vivo, 144 h
Summary of the method: (§1)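 NCR nu/nu mice received 10^7 HCT116 cells s.c. in the left flank 12 days before therapy. Dosing was i.v. qd × 6: 20 mg/kg in cremaphor:ethanol/5% dextrose, or 2 mg/kg vinblastine sulfate in 5% dextrose. Mice were weighed daily. On day 8, Gr1hi neutrophils in tail-vein blood and femoral marrow were counted by flow cytometry and compared with control by ANOVA and Dunnett's test.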

Mus musculus [3] = experiment: Toxicity in human HCT116 cells xenografted NCR nu/nu mouse assessed as loss of body weight at 20 mg/kg, iv QD for 6 days; assay type: organism-based, HCT-116; set-up: dose 20 mg/kg, route intravenous; conditions: in vivo, 144 h; summary of the method: as §1
Mus musculus [4] = experiment: Toxicity in human HCT116 cells xenografted NCR nu/nu mouse assessed as decrease in neutrophil count in peripheral blood at 2 mg/kg, iv QD for 6 days relative to control; assay type: organism-based, HCT-116; set-up: dose 2 mg/kg, route intravenous; conditions: in vivo, 144 h; summary of the method: as §1
Mus musculus [5] = experiment: Toxicity in human HCT116 cells xenografted NCR nu/nu mouse assessed as decrease in neutrophil count in bone marrow at 20 mg/kg, iv QD for 6 days relative to control; assay type: organism-based, HCT-116; set-up: dose 20 mg/kg, route intravenous; conditions: in vivo, 144 h; summary of the method: as §1
Mus musculus [6] = experiment: Toxicity in human HCT116 cells xenografted NCR nu/nu mouse assessed as loss of body weight iv QD for 6 days; conditions: in vivo, 144 h
HCT-116 [7] = experiment: Antitumor activity against human HCT116 cells xenografted into NCR nu/nu mouse at 0.45 mg/kg, ip dosed in q2-3dX6 schedule relative to control; assay type: functional; conditions: route intraperitoneal
Mus musculus [8] = experiment: Toxicity in human HCT116 cells xenografted NCR nu/nu mouse assessed as decrease in neutrophil count in bone marrow at 2 mg/kg, iv QD for 6 days relative to control; assay type: organism-based, HCT-116; set-up: dose 2 mg/kg, route intravenous; conditions: in vivo, 144 h; summary of the method: as §1
Mus musculus [9] = experiment: Toxicity in NCR nu/nu mouse neutropenia model assessed as loss of body weight at 20 mg/kg, iv QD for 6 days; assay type: organism-based; set-up: dose 20 mg/kg, route intravenous; conditions: in vivo, 144 h
Summary of the method: (§2)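 Non-tumor-bearing NCR nu/nu mice, four to five per group, got 20 mg/kg i.v. qd × 6 in cremaphor:ethanol/5% dextrose, or vehicle. They were weighed and observed daily and killed on day 8. Tail-vein blood and femoral marrow were lysed of erythrocytes, stained for Gr1 and analyzed by flow cytometry. Neutrophil counts were %Gr1hi × white cells per ml or per femur. Groups were compared with control by one-way ANOVA and Dunnett's test.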

[10] = Terminal half life in NCR nu/nu mouse plasma at 20 mg/kg, iv; assay type: ADME, organism-based; set-up: dose 20 mg/kg, route intravenous
Summary of the method: (§3)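 Each NCR nu/nu mouse got one i.v. bolus of 20 mg/kg in 0.2 ml of 1:1 cremaphor:ethanol (10%) diluted in 5% dextrose. At set times mice were killed by CO2 overdose and bled by cardiac puncture into sodium citrate. Plasma was spun 10 min at 8,000 × g and frozen at −80°C. LC-MS used an internal standard and a spiked blank murine plasma standard curve. Parameters came from noncompartmental analysis.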

Mus musculus [11] = experiment: Toxicity in NCR nu/nu mouse assessed as loss of body weight at 7.5 mg/kg, iv for 6 days; assay type: organism-based; set-up: dose 7.5 mg/kg, route intravenous; conditions: in vivo, 144 h
Summary of the method: (§4)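 Nude mice carried 10^7 PC3 cells s.c. in the left flank and were randomized into groups of six to seven when tumors reached ≈250 mm3. Mice were dosed at 20, 7.5 or 2.5 mg/kg for 6 consecutive days. Body weight was tracked against starting weight, including 2 days after the last dose.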

HCT-116 [12] = experiment: Antitumor activity against human HCT116 cells xenografted into NCR nu/nu mouse at 5 mg/kg, ip dosed in q2-3dX6 schedule relative to control; assay type: functional; conditions: route intraperitoneal
Summary of the method: (§5)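 NCR nu/nu mice given 7.5–10 × 10^6 tumor cells s.c. in the left flank. At ≈100–300 mm3 (5–10 days), mice were randomized into groups of 4–7. Compound was predissolved in 1:1 cremaphor:ethanol, then diluted into 5% dextrose. Dosed i.v. or i.p. in 0.2 ml on Monday, Wednesday and Friday for 2 weeks. Caliper measurements 2–3 times weekly; volume = (length × width2)/2.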

PC-3 [13] = experiment: Antitumor activity against human PC3 cells xenografted into NCR nu/nu mouse at 20 mg/kg, iv dosed in qdX6 schedule relative to control; assay type: functional
Summary of the method: (§6)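 Nude mice received 10^7 PC3 cells s.c. in the left flank and were randomized at ≈250 mm3 into groups of six to seven. Dosing was i.v. daily for 6 consecutive days, in 0.2 ml cremaphor:ethanol (1:1) diluted in 5% dextrose. Tumors were measured by calipers as (length × width2)/2, and weight was tracked alongside.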

PC-3 [14] = experiment: Antitumor activity against human PC3 cells xenografted into NCR nu/nu mouse at 7.5 mg/kg, iv dosed in qdX6 schedule relative to control; assay type: functional; summary of the method: as §6
PC-3 [15] = experiment: Antitumor activity against human PC3 cells xenografted into NCR nu/nu mouse at 2.5 mg/kg, iv dosed in qdX6 schedule relative to control; assay type: functional; summary of the method: as §6
HCT-116 [16] = experiment: Antitumor activity against human HCT116 cells xenografted into NCR nu/nu mouse at 20 mg/kg, ip dosed in q2-3dX6 schedule relative to control; assay type: functional; conditions: route intraperitoneal; summary of the method: as §5
HCT-116 [17] = experiment: Antitumor activity against human HCT116 cells xenografted into NCR nu/nu mouse at 5 mg/kg, iv dosed in q2-3dX6 schedule relative to control; assay type: functional; summary of the method: as §5
PC-3 [18] = experiment: Induction of histone H3 phosphorylation in human PC3 cells xenografted into NCR nu/nu mouse at 20 mg/kg, iv; assay type: functional, organism-based; set-up: dose 20 mg/kg
Summary of the method: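 nu/nu mice carried 10^7 PC3 cells s.c. in the left flank. On day 8 they got one i.v. dose of 20 mg/kg or vehicle, two mice per group. Tumors were taken 12 h later, snap-frozen and homogenized in RIPA buffer with phosphatase and protease inhibitors. 100 µg protein was Western blotted for phospho-histone H3, with actin as control.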

Mus musculus [19] = experiment: Volume of distribution in NCR nu/nu mouse plasma at 20 mg/kg, iv; assay type: ADME, organism-based; set-up: dose 20 mg/kg, route intravenous; conditions: in vivo; summary of the method: as §3
Mus musculus [20] = experiment: Toxicity in NCR nu/nu mouse neutropenia model assessed as decrease in neutrophil count in bone marrow at 20 mg/kg, iv QD for 6 days relative to control; assay type: organism-based; set-up: dose 20 mg/kg, route intravenous; conditions: in vivo, 144 h; summary of the method: as §2
PC-3 [21] = experiment: Antitumor activity against human PC3 cells xenografted into NCR nu/nu mouse at 20 mg/kg, iv dosed in q2-3dX6 schedule relative to control; assay type: functional; summary of the method: as §5
Mus musculus [22] = experiment: Toxicity in NCR nu/nu mouse neutropenia model assessed as severe flaking of skin at 20 mg/kg, iv QD for 6 days; assay type: organism-based; set-up: dose 20 mg/kg, route intravenous; conditions: in vivo, 144 h; summary of the method: as §2
[23] = Drug level in NCR nu/nu mouse plasma at 20 mg/kg, iv after 24 hrs; assay type: ADME, organism-based; set-up: dose 20 mg/kg, route intravenous; summary of the method: as §3
[24] = AUC in NCR nu/nu mouse plasma at 20 mg/kg, iv; assay type: ADME, organism-based; set-up: dose 20 mg/kg, route intravenous; summary of the method: as §3
MDA-MB-435 [25] = experiment: Antitumor activity against human MDA-MB-435 cells xenografted into NCR nu/nu mouse at 20 mg/kg, ip dosed in q3-4dX4 schedule relative to control; assay type: functional; conditions: route intraperitoneal
Summary of the method: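 NCR nu/nu mice bearing s.c. left-flank xenografts (7.5–10 × 10^6 cells) were randomized at ≈100–300 mm3 into groups of 4–7. Dosing was i.p. in 0.2 ml, with cremaphor:ethanol (1:1) stock diluted in 5% dextrose. Body weight and caliper tumor size were recorded 2–3 times per week; volume = (length × width2)/2.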

[26] = Clearance in NCR nu/nu mouse plasma at 20 mg/kg, iv; assay type: ADME, organism-based; set-up: dose 20 mg/kg, route intravenous; summary of the method: as §3
Mus musculus [27] = experiment: Toxicity in NCR nu/nu mouse assessed as loss of body weight at 20 mg/kg, iv for 6 days; assay type: organism-based; set-up: dose 20 mg/kg, route intravenous; conditions: in vivo, 144 h; summary of the method: as §4
Mus musculus [28] = experiment: Toxicity in NCR nu/nu mouse assessed as loss of body weight at 2.5 mg/kg, iv for 6 days; assay type: organism-based; set-up: dose 2.5 mg/kg, route intravenous; conditions: in vivo, 144 h; summary of the method: as §4
Mus musculus [29] = experiment: Toxicity in NCR nu/nu mouse neutropenia model assessed as decrease in neutrophil count in peripheral blood at 20 mg/kg, iv QD for 6 days relative to control; assay type: organism-based; set-up: dose 20 mg/kg, route intravenous; conditions: in vivo, 144 h; summary of the method: as §2
HCT-116 [30] = experiment: Antitumor activity against human HCT116 cells xenografted into NCR nu/nu mouse at 20 mg/kg, iv dosed in q2-3dX6 schedule relative to control; assay type: functional; summary of the method: as §5

| Compound | Activity (Mus musculus [2]) | Activity (Mus musculus [3]) | Activity (Mus musculus [4]) | Activity (Mus musculus [5]) | Activity (Mus musculus [6]) | Activity (Mus musculus [8]) | Activity (Mus musculus [9]) | Activity (Mus musculus [11]) | LCK (PC-3 [13]) | T/C (PC-3 [13]) [%] | LCK (PC-3 [14]) | T/C (PC-3 [14]) [%] | T/C (PC-3 [15]) [%] | Activity (Mus musculus [20]) | LCK (PC-3 [21]) | T/C (PC-3 [21]) [%] | Activity (Mus musculus [22]) | Activity (Mus musculus [27]) | Activity (Mus musculus [29]) | LCK (HCT-116 [30]) | also measured |
| --- | --- | --- | --- | --- | --- | --- | --- | --- | --- | --- | --- | --- | --- | --- | --- | --- | --- | --- | --- | --- | --- |
| CC[C@]1(O)C[C@@H]2CN(CCc3c([nH]c4ccccc34)[C@@](C(=O)OC)(c3cc4c(cc3OC)N(C)[C@H]3[C@@](O)(C(=O)OC)[C@H](OC(C)=O)[C@]5(CC)C=CCN6CC[C@]43[C@@H]65)C2)C1.O=S(=O)(O)O [VINBLASTINE SULFATE] | Toxic | Toxic | Toxic | Toxic | Toxic | Toxic | – | – | – | – | – | – | – | – | – | – | – | – | – | – | LCK (MDA-MB-435 [1]): 0.2; T/C (MDA-MB-435 [1]): 41.1%; LCK (HCT-116 [7]): 0.2; T/C (HCT-116 [7]): 56% |
| CC(C)[C@H](O)C(=O)N[C@@H]1C(=O)N[C@@H](C(C)C)c2nc3c(o2)C24c5ccc(cc5N[C@H]2Oc2ccc1cc24)-c1cccc2[nH]cc(c12)-c1cnc-3o1 (single isomer, unassigned) | Non-toxic | Non-toxic | Non-toxic | Non-toxic | Non-toxic | Non-toxic | Non-toxic | <= 5% | 2.4 | 2.1 | 1.6 | 3.9 | 31.4 | Non-toxic | 3.4 | 0.3 | Non-toxic | <= 5% | Non-toxic | 1.8 | half-life [10]: 4.96 h; LCK (HCT-116 [12]): 0.4; T/C (HCT-116 [12]): 41.9%; LCK (HCT-116 [16]): 1; T/C (HCT-116 [16]): 9.3%; LCK (HCT-116 [17]): 0.5; T/C (HCT-116 [17]): 26.5%; Activity (PC-3 [18]): Active; Vd (Mus musculus [19]): 62.7 mL; concentration at 24 h [23]: 15 ng/mL; AUC [24]: 50200 ng·h/mL; LCK (MDA-MB-435 [25]): 1; T/C (MDA-MB-435 [25]): 3.1%; clearance [26]: 0.146 mL/min; Activity (Mus musculus [28]): <= 5%; T/C (HCT-116 [30]): 0.2% |
| CC(=O)O[C@H]1C(=O)[C@@]2(C)[C@H]([C@H](OC(=O)c3ccccc3)[C@]3(O)C[C@H](OC(=O)[C@H](O)[C@@H](NC(=O)c4ccccc4)c4ccccc4)C(C)=C1C3(C)C)[C@]1(OC(C)=O)CO[C@@H]1C[C@@H]2O [PACLITAXEL] | Toxic | Toxic | Toxic | Toxic | Toxic | Toxic | 20% | 13% | 3.8 | 0.6 | 1.5 | 6.1 | 49.2 | Toxic | 3.4 | 0 | Toxic | > 20% | Toxic | 2.7 | LCK (PC-3 [15]): 0.3; T/C (HCT-116 [30]): 0.2% |
